ChEMBL document CHEMBL1126175, “Synthesis and antibacterial activity of new tetracyclic quinolone antibacterials” (J Med Chem, 1992)
Values after ≈ are worked out from the molar mass of the structure shown.

Tests used:
Pseudomonas aeruginosa [1] = assay: In vitro antibacterial activity against Pseudomonas aeruginosa IFO 3445,Pa(I),(gram-negative); assay type: functional
How it was run: (§1)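 MIC by serial 2-fold agar dilution on Mueller–Hinton agar; inoculum about 10^6 CFU/mL; MIC taken as lowest concentration preventing visible growth after 18 h at 37 °C.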

Pseudomonas aeruginosa [2] = assay: In vitro antibacterial activity against Pseudomonas aeruginosa E-2,Pa(E),(gram-negative); assay type: functional; how it was run: as §1
Staphylococcus aureus [3] = assay: In vitro antibacterial activity against staphylococcus aureus IID 803,(gram-positive); assay type: functional; how it was run: as §1
[4] = system: Staphylococcus epidermidis; assay: In vitro antibacterial activity against staphylococcus epidermidis IAM 1296, (gram-positive); assay type: functional; how it was run: as §1
Escherichia coli [5] = assay: In vitro antibacterial activity against Escherichia coli NIHJ JC-2,(gram-negative)
Staphylococcus aureus [6] = assay: In vitro antibacterial activity against staphylococcus aureus FDA 209P JC-1,Sa(F)(gram-positive); assay type: functional; how it was run: as §1
Enterococcus faecalis [7] = assay: In vitro antibacterial activity against Enterococcus faecalis IID 682,[…],(gram-positive); assay type: functional; how it was run: as §1
Escherichia coli [8] = assay: In vitro antibacterial activity against Escherichia coli KC-14, Ec(K), (gram-negative); assay type: functional; how it was run: as §1
Klebsiella pneumoniae = assay: In vitro antibacterial activity against klebsiella pneumoniae B54,Kp,(gram-negative); assay type: functional
Escherichia coli [9] = assay: In vitro antibacterial activity was measured against nalidixic acid resistant strain 7 from Escherichia coli KC-14; assay type: functional
How it was run: (§2)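 MIC by serial 2-fold agar dilution on Mueller–Hinton agar, inoculum about 10^6 CFU/mL. Plates were incubated 37 °C for 18 h. MIC was the lowest concentration preventing visible growth.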

Escherichia coli [10] = assay: In vitro antibacterial activity was measured against nalidixic acid resistant strain 6 from Escherichia coli KC-14; assay type: functional; how it was run: as §2
Escherichia coli [11] = assay: In vitro antibacterial activity was measured against nalidixic acid resistant strain 5 from Escherichia coli KC-14; assay type: functional; how it was run: as §2
Escherichia coli [12] = assay: In vitro antibacterial activity was measured against nalidixic acid resistant strain 2 from Escherichia coli KC-14; assay type: functional; how it was run: as §2
Escherichia coli [13] = assay: In vitro antibacterial activity was measured against nalidixic acid resistant strain 1 from Escherichia coli KC-14; assay type: functional; how it was run: as §2
Escherichia coli [14] = assay: In vitro antibacterial activity was measured against nalidixic acid resistant strain 3 from Escherichia coli KC-14; assay type: functional; how it was run: as §2
Escherichia coli [15] = assay: In vitro antibacterial activity was measured against nalidixic acid resistant strain 4 from Escherichia coli KC-14; assay type: functional; how it was run: as §2
Enterococcus faecalis [16] = assay: In vitro antibacterial activity against Enterococcus faecalis IID 682,Ef.([…]); assay type: functional; how it was run: as §1

| MIC (Pseudomonas aeruginosa [1]) | MIC (Pseudomonas aeruginosa [2]) | MIC (Staphylococcus aureus [3]) | MIC [4] | MIC (Escherichia coli [5]) | MIC (Staphylococcus aureus [6]) | MIC (Enterococcus faecalis [7]) | MIC (Escherichia coli [8]) | MIC (Klebsiella pneumoniae) | MIC (Escherichia coli [9]) | MIC (Escherichia coli [10]) | MIC (Escherichia coli [11]) | MIC (Escherichia coli [12]) | MIC (Escherichia coli [13]) | MIC (Escherichia coli [14]) | MIC (Escherichia coli [15]) | MIC (Enterococcus faecalis [16]) | Compound |
| --- | --- | --- | --- | --- | --- | --- | --- | --- | --- | --- | --- | --- | --- | --- | --- | --- | --- |
| > 25 µg/mL | > 25 µg/mL | 1.56 µg/mL (≈ 3.98 µM) | > 25 µg/mL | 3.13 µg/mL (≈ 7.98 µM) | 1.56 µg/mL (≈ 3.98 µM) | > 25 µg/mL | 3.13 µg/mL (≈ 7.98 µM) | 1.56 µg/mL (≈ 3.98 µM) | – | – | – | – | – | – | – | – | O=C(O)c1c(=O)c2cc(F)c(N3C[C@H](O)[C@@H](O)C3)c3c2n2c(csc12)CO3 |
| 3.13 µg/mL | 3.13 µg/mL | 0.2 µg/mL | 0.39 µg/mL | 0.2 µg/mL | 0.2 µg/mL | 0.78 µg/mL | 0.1 µg/mL | 0.39 µg/mL | – | – | – | – | – | – | – | – | C[C@@H]1CN(c2c(F)cc3c(=O)c(C(=O)O)c4scc5n4c3c2OC5)C[C@H](C)N1.Cl |
| 1.56 µg/mL (≈ 4.62 µM) | 3.13 µg/mL (≈ 9.28 µM) | 0.1 µg/mL (≈ 0.296 µM) | 0.2 µg/mL (≈ 0.593 µM) | 0.39 µg/mL (≈ 1.16 µM) | 0.2 µg/mL (≈ 0.593 µM) | 3.13 µg/mL (≈ 9.28 µM) | 0.2 µg/mL (≈ 0.593 µM) | 0.39 µg/mL (≈ 1.16 µM) | – | – | – | – | – | – | – | – | CSc1c(F)cc2c(=O)c(C(=O)O)c3scc4n3c2c1OC4 |
| 0.39 µg/mL (≈ 1.04 µM) | 0.39 µg/mL (≈ 1.04 µM) | 0.025 µg/mL (≈ 0.0664 µM) | 0.2 µg/mL (≈ 0.531 µM) | 0.05 µg/mL (≈ 0.133 µM) | 0.025 µg/mL (≈ 0.0664 µM) | 0.2 µg/mL (≈ 0.531 µM) | 0.05 µg/mL (≈ 0.133 µM) | 0.05 µg/mL (≈ 0.133 µM) | 0.2 µg/mL (≈ 0.531 µM) | 0.39 µg/mL (≈ 1.04 µM) | 0.78 µg/mL (≈ 2.07 µM) | > 3.13 µg/mL | > 3.13 µg/mL | 0.78 µg/mL (≈ 2.07 µM) | 0.78 µg/mL (≈ 2.07 µM) | – | O=C(O)c1c(=O)c2cc(F)c(N3CCC(O)C3)c3c2n2c(csc12)CO3 (centres undefined) |
| 1.56 µg/mL (≈ 4.33 µM) | 1.56 µg/mL (≈ 4.33 µM) | 0.05 µg/mL (≈ 0.139 µM) | 0.05 µg/mL (≈ 0.139 µM) | 0.2 µg/mL (≈ 0.555 µM) | 0.025 µg/mL (≈ 0.0694 µM) | 0.2 µg/mL (≈ 0.555 µM) | 0.2 µg/mL (≈ 0.555 µM) | 0.2 µg/mL (≈ 0.555 µM) | – | – | – | – | – | – | – | – | O=C(O)c1c(=O)c2cc(F)c(N3CCCC3)c3c2n2c(csc12)CO3 |
| 6.25 µg/mL (≈ 15.9 µM) | 3.13 µg/mL (≈ 7.98 µM) | 0.05 µg/mL (≈ 0.127 µM) | 0.1 µg/mL (≈ 0.255 µM) | 0.39 µg/mL (≈ 0.994 µM) | 0.05 µg/mL (≈ 0.127 µM) | 3.13 µg/mL (≈ 7.98 µM) | 0.39 µg/mL (≈ 0.994 µM) | 0.39 µg/mL (≈ 0.994 µM) | – | – | – | – | – | – | – | – | O=C(O)c1c(=O)c2cc(F)c(N3CCSCC3)c3c2n2c(csc12)CO3 |
| 6.25 µg/mL (≈ 16.1 µM) | 6.25 µg/mL (≈ 16.1 µM) | 1.56 µg/mL (≈ 4.01 µM) | 12.5 µg/mL (≈ 32.1 µM) | 1.56 µg/mL (≈ 4.01 µM) | 3.13 µg/mL (≈ 8.04 µM) | 3.13 µg/mL (≈ 8.04 µM) | 1.56 µg/mL (≈ 4.01 µM) | 1.56 µg/mL (≈ 4.01 µM) | – | – | – | – | – | – | – | – | O=C1CN(c2c(F)cc3c(=O)c(C(=O)O)c4scc5n4c3c2OC5)CCN1 |
| 3.13 µg/mL (≈ 9.74 µM) | 6.25 µg/mL (≈ 19.5 µM) | 0.2 µg/mL (≈ 0.623 µM) | 0.39 µg/mL (≈ 1.21 µM) | – | 0.2 µg/mL (≈ 0.623 µM) | 6.25 µg/mL (≈ 19.5 µM) | 0.78 µg/mL (≈ 2.43 µM) | 0.2 µg/mL (≈ 0.623 µM) | – | – | – | – | – | – | – | 6.25 µg/mL (≈ 19.5 µM) | COc1c(F)cc2c(=O)c(C(=O)O)c3scc4n3c2c1OC4 |
| 6.25 µg/mL (≈ 15 µM) | 6.25 µg/mL (≈ 15 µM) | 0.1 µg/mL (≈ 0.24 µM) | 0.78 µg/mL (≈ 1.87 µM) | 1.56 µg/mL (≈ 3.74 µM) | 0.2 µg/mL (≈ 0.479 µM) | 0.78 µg/mL (≈ 1.87 µM) | 1.56 µg/mL (≈ 3.74 µM) | 1.56 µg/mL (≈ 3.74 µM) | – | – | – | – | – | – | – | – | CC(=O)NC1CCN(c2c(F)cc3c(=O)c(C(=O)O)c4scc5n4c3c2OC5)C1 (centres undefined) |
| 0.78 µg/mL (≈ 2.08 µM) | 0.78 µg/mL (≈ 2.08 µM) | 0.39 µg/mL (≈ 1.04 µM) | 0.78 µg/mL (≈ 2.08 µM) | 0.2 µg/mL (≈ 0.533 µM) | 0.2 µg/mL (≈ 0.533 µM) | 0.78 µg/mL (≈ 2.08 µM) | 0.1 µg/mL (≈ 0.266 µM) | 0.1 µg/mL (≈ 0.266 µM) | – | – | – | – | – | – | – | – | NC1CCN(c2c(F)cc3c(=O)c(C(=O)O)c4scc5n4c3c2OC5)C1 (centres undefined) |
| 25 µg/mL (≈ 59.9 µM) | 3.13 µg/mL (≈ 7.5 µM) | 0.2 µg/mL (≈ 0.479 µM) | 0.1 µg/mL (≈ 0.24 µM) | – | 0.2 µg/mL (≈ 0.479 µM) | 0.39 µg/mL (≈ 0.934 µM) | 0.39 µg/mL (≈ 0.934 µM) | 0.39 µg/mL (≈ 0.934 µM) | – | – | – | – | – | – | – | – | CCNCC1CCN(c2c(F)cc3c(=O)c(C(=O)O)c4scc5n4c3c2OC5)C1 (centres undefined) |

| Compound | MIC (Pseudomonas aeruginosa [1]) | MIC (Pseudomonas aeruginosa [2]) | MIC (Staphylococcus aureus [3]) | MIC [4] | MIC (Escherichia coli [5]) | MIC (Staphylococcus aureus [6]) | MIC (Enterococcus faecalis [7]) | MIC (Escherichia coli [8]) | MIC (Klebsiella pneumoniae) | MIC (Escherichia coli [9]) | MIC (Escherichia coli [10]) | MIC (Escherichia coli [11]) | MIC (Escherichia coli [12]) | MIC (Escherichia coli [13]) | MIC (Escherichia coli [14]) | MIC (Escherichia coli [15]) | MIC (Enterococcus faecalis [16]) |
| --- | --- | --- | --- | --- | --- | --- | --- | --- | --- | --- | --- | --- | --- | --- | --- | --- | --- |
| O=C(O)c1c(=O)c2cc(F)c(N3CCNCC3)c3c2n2c(csc12)CO3 | 0.78 µg/mL (≈ 2.08 µM) | 0.78 µg/mL (≈ 2.08 µM) | 0.39 µg/mL (≈ 1.04 µM) | 1.56 µg/mL (≈ 4.16 µM) | 0.1 µg/mL (≈ 0.266 µM) | 0.39 µg/mL (≈ 1.04 µM) | 0.78 µg/mL (≈ 2.08 µM) | 0.1 µg/mL (≈ 0.266 µM) | 0.05 µg/mL (≈ 0.133 µM) | – | – | – | – | – | – | – | – |
